ChEMBL document CHEMBL1147036, “An NQO1- and PARP-1-mediated cell death pathway induced in non-small-cell lung cancer cells by beta-lapachone” (2007)
Calls of active or inactive are those of the source. The calls are words filed in the database; no cut-off is given here.

How the values were obtained:
A549 [1] = experiment: Induction of DNA damage in NQO1 expressing human A549 cells at 10 uM in presence of dicoumarol after 2 hrs by alkaline comet tail assay; assay type: functional, cell-based
In short: (§1)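 Cells exposed 10 μM drug for 2 h, ± 50 μM DIC; 2 mM H2O2 for 2 h as positive control. Alkaline comet assay, SYBR Green staining, fluorescence microscopy; tail lengths quantified in arbitrary units. Means ± SE from three experiments.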

A549 [2] = experiment: Reversal of cell death in human A549 cells at 10 uM in presence of 3-aminobenzamide after 2 hrs; assay type: functional, cell-based
NCI-H596 [3] = experiment: Reversal of induction of ATP depletion in NQO1 expressing human H596 cells at 10 uM in presence of 40 uM dicoumarol by luciferase based bioluminescence assay; assay type: functional, cell-based
In short: (§2)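 Cells exposed to 10 μM drug, harvested at set times; ATP measured in whole-cell extracts by luciferase bioluminescence. DIC coadded with drug in NQO1 inhibition arms. Means ± SE, three or more experiments in triplicate.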

A549 [4] = experiment: Induction of DNA damage in NQO1 expressing human A549 cells at 10 uM after 2 hrs by alkaline comet tail assay; assay type: functional, cell-based; in short: as §1
A549 [5] = experiment: Reversal of cell death in NQO1 expressing human A549 cells at 6 uM in presence of 1,2-bis(2-aminophenoxy)ethane-N,N,N',N'-tetraacetic acid acetoxymethyl ester; assay type: functional, cell-based
NCI-H596 [6] = experiment: Reversal of PAR-polymer formation in NQO1 expressing human H596 cells at 10 uM in presence of 50 uM dicoumarol; assay type: functional, cell-based
NCI-H596 [7] = experiment: Reversal of PARP1 hyperactivation in NQO1 expressing human H596 cells assessed as PAR formation in presence of 3-aminobenzamide; assay type: functional, cell-based
In short: (§3)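 Cells pretreated 2 h with or without 25 mM 3-aminobenzamide, then exposed to drug with or without 3-AB for 20 min; PAR formation read by Western blot.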

A549 [8] = experiment: Reversal of induction of ATP depletion in NQO1 expressing human A549 cells at 10 uM in presence of 40 uM dicoumarol by luciferase based bioluminescence assay; assay type: functional, cell-based; conditions: in the assay text read “50 uM dicoumarol” for “40 uM dicoumarol”; in short: as §2
A549 [9] = experiment: Induction of NAD+ depletion in NQO1 expressing human A549 cells at 6 uM after 1 hr by luciferase based bioluminescence assay; assay type: functional
In short: (§4)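 A549 cells pretreated with 5 μM BAPTA-AM or mock, then given 6 μM drug for 1 h; percent NAD+ loss measured as surrogate of PARP-1 hyperactivation, expressed as % of control.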

A549 [10] = experiment: Reversal of induction of NAD+ depletion in NQO1 expressing human A549 cells at 6 uM in presence of 1,2-bis(2-aminophenoxy)ethane-N,N,N',N'-tetraacetic acid acetoxymethyl ester; assay type: functional, cell-based; in short: as §4
A549 [11] = experiment: Reversal of PARP1 hyperactivation in NQO1 expressing human A549 cells assessed as PAR formation at 6 uM in presence of 1,2-bis(2-aminophenoxy)ethane-N,N,N',N'-tetraacetic acid acetoxymethyl ester; assay type: functional, cell-based
In short: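 A549 cells pretreated with 5 μM BAPTA-AM or mock, then exposed to 6 μM drug for 10 min; lysates probed for PAR by Western blot.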

NCI-H596 [12] = experiment: Reversal of induction of PARP1 hyperactivation in NQO1 expressing human H596 cells assessed as PAR accumulation at 10 uM for 10 mins by Western blot; assay type: functional, cell-based
A549 [13] = experiment: Cytotoxicity against NQO1 expressing human A549 cells after 2 hrs; assay type: functional; conditions: A549, 2 h, read-out: LD50 (the source's name)
In short: (§5)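 Long-term relative survival assay: cells exposed to drug for 2 h (A549 with or without 50 μM dicoumarol), drug removed, then grown 7 days post-treatment in DMEM with 10% FBS at 37°C, 5% CO2. Survival read from DNA content and confirmed by colony-forming ability. LD50 from dose-response; means ± SE, at least three experiments in triplicate. H596 line stably expressing NQO1 via retroviral vector, puromycin-selected.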

NCI-H596 [14] = experiment: Induction of DNA damage in NQO1 expressing human H596 cells at 10 uM after 2 hrs by alkaline comet tail assay; assay type: functional, cell-based; in short: as §1
NCI-H596 [15] = experiment: Reversal of induction of NAD+ depletion in NQO1 expressing human H596 cells at 10 uM in presence of 40 uM dicoumarol by luciferase based bioluminescence assay; assay type: functional, cell-based
In short: (§6)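 10 μM drug ± 40 μM DIC; intracellular NAD+ measured at set times and expressed as % treated/control. Means ± SE of at least three independent experiments, each in duplicate.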

A549 [16] = experiment: Reversal of PARP1 hyperactivation in NQO1 expressing human A549 cells assessed as PAR formation in presence of 3-aminobenzamide; assay type: functional, cell-based; in short: as §3
NCI-H596 [17] = experiment: Induction of ATP depletion in NQO1 expressing human H596 cells at 10 uM by luciferase based bioluminescence assay; assay type: functional, cell-based; in short: as §2
NCI-H596 [18] = experiment: Induction of PARP1 hyperactivation in NQO1 expressing human H596 cells assessed as PAR accumulation at 10 uM for 10 mins by Western blot; assay type: functional, cell-based
NCI-H596 [19] = experiment: Induction of PARP1 hyperactivation in NQO1 deficient human H596 cells assessed as PAR accumulation at 10 uM for 10 mins by Western blot; assay type: functional, cell-based
NCI-H596 [20] = experiment: Cytotoxicity against NQO1 expressing human H596 cells assessed as long term survival at =>5 uM for 2 hrs; assay type: functional, cell-based
In short: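 Isogenic H596 lines (retroviral NQO1 or empty vector, pooled, puromycin 1.0 μg/ml selected) in DMEM/10% FBS, 37°C, 5% CO2. Drug given 2 h, then removed; relative survival from DNA content after 7 days' growth. Confirmed by colony formation; means ± SE of three experiments in triplicate.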

A549 [21] = experiment: Reversal of induction of NAD+ depletion in NQO1 expressing human A549 cells at 10 uM in presence of 40 uM dicoumarol by luciferase based bioluminescence assay; assay type: functional, cell-based; in short: as §6
NCI-H596 [22] = experiment: Induction of NAD+ depletion in NQO1 expressing human H596 cells at 10 uM by luciferase based bioluminescence assay; assay type: functional, cell-based; in short: as §6
A549 [23] = experiment: Induction of ATP depletion in NQO1 expressing human A549 cells at 10 uM by luciferase based bioluminescence assay; assay type: functional, cell-based; in short: as §2
A549 [24] = experiment: Reversal of PAR-polymer formation in NQO1 expressing human A549 cells at 10 uM in presence of 50 uM dicoumarol; assay type: functional, cell-based
NCI-H596 [25] = experiment: Reversal of induction of nucleotide depletion in NQO1 expressing human H596 cells in presence of 3-aminobenzamide by luciferase based bioluminescence assay; assay type: functional, cell-based
In short: (§7)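 Cells pretreated 2 h ± 25 mM 3-AB, then drug ± 3-AB; harvested at set times. NAD+ as % treated/control; ATP by luciferase bioluminescence of whole-cell extracts. Means ± SE of three experiments.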

A549 [26] = experiment: Reversal of induction of DNA damage in human A549 cells in presence of 3-aminobenzamide at 10 uM after 2 hrs; assay type: functional, cell-based
NCI-H596 [27] = experiment: Induction of DNA damage in NQO1 deficient human H596 cells at 10 uM after 2 hrs by alkaline comet tail assay; assay type: functional, cell-based; in short: as §1
A549 [28] = experiment: Reversal of induction of nucleotide depletion in NQO1 expressing human A549 cells in presence of 3-aminobenzamide by luciferase based bioluminescence assay; assay type: functional, cell-based; in short: as §7
A549 [29] = experiment: Induction of oxidative stress in NQO1 expressing human A549 cells assessed as reactive oxygen species generation at 10 uM after 1 hr by flow cytometry; assay type: functional, cell-based
In short: (§8)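 Cells given 10 μM drug ± 50 μM DIC; ROS monitored over a time course by conversion of chloromethyl-dichlorodihydrofluorescein diacetate to fluorescent product, read by flow cytometry. 2 mM H2O2 or 10 μM antimycin A for 20 min as positive controls. Means ± SE, three experiments in duplicate.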

A549 [30] = experiment: Induction of PARP1 hyperactivation in NQO1 expressing human A549 cells assessed as PAR accumulation at 10 uM for 10 mins by Western blot; assay type: functional, cell-based
A549 [31] = experiment: Reversal of induction of cell death in human A549 cells in presence of 3-aminobenzamide at 10 uM after 48 hrs by TUNEL assay; assay type: functional, cell-based
NCI-H596 [32] = experiment: Induction of oxidative stress in NQO1 expressing human H596 cells assessed as reactive oxygen species generation at 10 uM after 1 hr by flow cytometry; assay type: functional, cell-based; in short: as §8
NCI-H596 [33] = experiment: Induction of DNA damage in NQO1 expressing human H596 cells at 10 uM in presence of dicoumarol after 2 hrs by alkaline comet tail assay; assay type: functional, cell-based; in short: as §1
[34] = Cytotoxicity against NQO1 expressing human H596 cells after 2 hrs; assay type: functional; conditions: NCI-H596, 2 h, read-out: LD50 (the source's name); in short: as §5
A549 [35] = experiment: Induction of NAD+ depletion in NQO1 expressing human A549 cells at 10 uM by luciferase based bioluminescence assay; assay type: functional, cell-based; in short: as §6

Question: With CC1(C)CCC2=C(O1)c1ccccc1C(=O)C2=O [LAPACHONE] as the compound, how does the Activity (A549 [1]) read?
Answer: Its Activity is “inactive”.

Question: And the Activity (A549 [2])?
Answer: The Activity was “Active”.

Question: What about the Activity (NCI-H596 [3]) of the same compound?
Answer: Its Activity is “Active”.

Question: What about the Activity (A549 [4]) of the same compound?
Answer: Its Activity is “Active”.

Question: What about the Activity (A549 [5]) of the same compound?
Answer: The Activity was “Active”.

Question: What about the Activity (NCI-H596 [6]) of the same compound?
Answer: Its Activity is “Active”.

Question: And the Activity (NCI-H596 [7])?
Answer: Its Activity is “Active”.

Question: What about the Activity (A549 [8]) of the same compound?
Answer: Its Activity is “Active”.

Question: And the Activity (A549 [9])?
Answer: The Activity was 43%.

Question: What about the Activity (A549 [10]) of the same compound?
Answer: Its Activity is “Active”.

Question: And the Activity (A549 [11])?
Answer: The Activity was “Active”.

Question: And the Activity (NCI-H596 [12])?
Answer: The Activity was “Active”.

Question: And the CC50 (A549 [13])?
Answer: The CC50 was 2.5 µM.

Question: And the Activity (NCI-H596 [14])?
Answer: Its Activity is “Active”.

Question: And the Activity (NCI-H596 [15])?
Answer: The Activity was “Active”.

Question: And the Activity (A549 [16])?
Answer: Its Activity is “Active”.

Question: And the Activity (NCI-H596 [17])?
Answer: Its Activity is “Active”.

Question: And the Activity (NCI-H596 [18])?
Answer: Its Activity is “Active”.

Question: What about the Activity (NCI-H596 [19]) of the same compound?
Answer: Its Activity is “inactive”.

Question: What about the Activity (NCI-H596 [20]) of the same compound?
Answer: The Activity was “Active”.

Question: And the Activity (A549 [21])?
Answer: The Activity was “Active”.

Question: What about the Activity (NCI-H596 [22]) of the same compound?
Answer: Its Activity is “Active”.

Question: What about the Activity (A549 [23]) of the same compound?
Answer: Its Activity is “Active”.

Question: And the Activity (A549 [24])?
Answer: The Activity was “Active”.

Question: What about the Activity (NCI-H596 [25]) of the same compound?
Answer: Its Activity is “Active”.

Question: And the Activity (A549 [26])?
Answer: The Activity was “Active”.

Question: And the Activity (NCI-H596 [27])?
Answer: Its Activity is “inactive”.

Question: What about the Activity (A549 [28]) of the same compound?
Answer: The Activity was “Active”.

Question: And the Activity (A549 [29])?
Answer: Its Activity is “Active”.

Question: What about the Activity (A549 [30]) of the same compound?
Answer: Its Activity is “Active”.

Question: What about the Activity (A549 [31]) of the same compound?
Answer: The Activity was “Active”.

Question: What about the Activity (NCI-H596 [32]) of the same compound?
Answer: The Activity was “Active”.

Question: What about the Activity (NCI-H596 [33]) of the same compound?
Answer: The Activity was “inactive”.

Question: What about the CC50 [34] of the same compound?
Answer: The CC50 was 4 µM.

Question: And the Activity (A549 [35])?
Answer: The Activity was “Active”.
